Assay results taken from ChEMBL document CHEMBL3272068, “Synthesis and biological activities of some N4-substituted 4-aminopyrazolo(3,4-d)pyrimidines” (J Med Chem, 1976).

Experiments:
[1] = Antiproliferative activity against human Nc37 cells assessed as cell viability at 0.1 mM after 72 hrs by trypan blue dye based hemocytometer analysis relative to control; parameters: species or system NC-37; settings: read-out: Activity
In short: (§1)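 Nc 37 (normal donor buffy coat), RPMI 6410 (myeloblastic leukemia) and murine L1210 cells. Compound dissolved in Me2SO, held at 37° overnight for sterilization, diluted in RPMI 1640 + 10% fetal calf serum to final 10⁻⁴ M with 0.5% Me2SO. Unagitated tubes seeded at 2–5 × 10⁵ cells/ml from log-phase stocks. Trypan blue (0.05%) hemocytometer counts every 24 h. Viable density versus control at 72 h banded into rating categories.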

[2] = Antiproliferative activity against human RPMI6410 cells assessed as cell viability at 0.1 mM after 72 hrs by trypan blue dye based hemocytometer analysis relative to control; type: functional; settings: RPMI 6410, 72 h, read-out: Activity; in short: as §1
L1210 = experiment: Antiproliferative activity against mouse L1210 cells assessed as cell viability at 0.1 mM after 72 hrs by trypan blue dye based hemocytometer analysis relative to control; type: functional; settings: L1210, 72 h, read-out: Activity; in short: as §1
[3] = Antiproliferative activity against human RPMI6410 cells assessed as growth inhibition at 0.1 mM; type: functional; settings: RPMI 6410; in short: as §1

Compound | viability at 72 h, 100 µM [1] [%] | viability at 100 µM [2] [%] | viability at 100 µM (L1210) [%] | inhibition at 100 µM [3] [%]
CC(C)(C)NC(=O)Nc1ncnc2[nH]ncc12 | 60 | 60 | 30 | 
CC(C)CNC(=O)Nc1ncnc2[nH]ncc12 | 60 | 60 | 60 | 
CCCCNC(=O)Nc1ncnc2[nH]cnc12 |  |  |  | 70
CCCCCNC(=O)Nc1ncnc2[nH]cnc12 |  |  |  | 70
CCNc1ncnc2[nH]ncc12 | 90 | 90 | 60 | 
CCOCCNC(=O)Nc1ncnc2[nH]ncc12 | 80 | 30 | 80 | 
O=C(Nc1cccc(Cl)c1)Nc1ncnc2[nH]ncc12 | 0 | 0 | 0 | 
CCCCNC(=O)Nc1ncnc2[nH]ncc12 | 80 | 80 | 60 | 
CCCCCCCCNC(=O)Nc1ncnc2[nH]ncc12 | 0 | 0 | 0 | 
O=C(NCCCc1ccccc1)Nc1ncnc2[nH]ncc12 | 30 | 60 | 60 | 
CC(C)CCNC(=O)Nc1ncnc2[nH]cnc12 |  |  |  | 70
CC(C)CCNc1ncnc2[nH]ncc12 | 0 | 30 | 0 | 
O=C(Nc1ncnc2[nH]ncc12)NC12CC3CC(CC(C3)C1)C2 | 30 | 30 | 0 | 
O=C(O)CNC(=O)Nc1ncnc2[nH]ncc12 | 90 | 60 | 80 | 
O=C(Nc1ccc(Cl)cc1)Nc1ncnc2[nH]ncc12 | 30 | 30 | 30 | 
O=C(NCCCCc1ccccc1)Nc1ncnc2[nH]ncc12 | 60 | 80 | 30 | 
O=C(Nc1ccccc1F)Nc1ncnc2[nH]ncc12 | 90 | 60 | 60 | 
O=C(Nc1ccccc1)Nc1ncnc2[nH]ncc12 | 90 | 30 | 60 | 
c1ccc(CNc2ncnc3[nH]ncc23)cc1 | 30 | 30 | 0 | 
CC(C)(C)CNC(=O)Nc1ncnc2[nH]ncc12 | 60 | 60 | 30 | 
CC(C)NC(=O)Nc1ncnc2[nH]ncc12 | 30 | 80 | 80 | 
C#CCNC(=O)Nc1ncnc2[nH]ncc12 | 90 | 30 | 60 | 
CC(C)CCNC(=O)Nc1ncnc2[nH]ncc12 | 60 | 60 | 60 | 
CCCCCNC(=O)Nc1ncnc2[nH]ncc12 | 0 | 30 | 30 | 
CC(C)Nc1ncnc2[nH]ncc12 | 30 | 60 | 90 | 
C[C@@H](O)[C@H](NC(=O)Nc1ncnc2[nH]ncc12)C(=O)O | 30 | 30 | 30 | 
C=CCNC(=O)Nc1ncnc2[nH]ncc12 | 30 | 90 | 0 | 
C=CCNc1ncnc2[nH]ncc12 | 60 | 30 | 60 | 
O=C(Nc1ccccc1Cl)Nc1ncnc2[nH]ncc12 | 90 | 80 | 60 | 
